Activity calls are given as the source filed them. The calls are words filed in the database; no cut-off is given here.

Sequence of von Hippel-Lindau disease tumor suppressor/RAC-alpha serine/threonine-protein kinase (Homo sapiens) (P31749 whole entry, looked up): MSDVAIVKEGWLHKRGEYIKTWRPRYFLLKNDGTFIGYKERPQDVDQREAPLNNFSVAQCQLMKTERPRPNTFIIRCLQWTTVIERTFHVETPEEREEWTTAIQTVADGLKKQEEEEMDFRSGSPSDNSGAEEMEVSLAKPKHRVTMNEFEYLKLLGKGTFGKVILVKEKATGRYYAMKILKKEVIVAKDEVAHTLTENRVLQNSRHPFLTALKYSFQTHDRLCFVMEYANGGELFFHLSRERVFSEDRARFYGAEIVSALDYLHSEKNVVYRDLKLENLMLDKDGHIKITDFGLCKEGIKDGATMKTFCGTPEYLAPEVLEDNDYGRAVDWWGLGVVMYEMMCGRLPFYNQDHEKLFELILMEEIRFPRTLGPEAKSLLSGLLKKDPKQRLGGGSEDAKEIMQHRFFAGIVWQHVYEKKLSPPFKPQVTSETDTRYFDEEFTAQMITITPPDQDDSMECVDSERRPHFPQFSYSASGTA
Sequence of von Hippel-Lindau disease tumor suppressor/RAC-alpha serine/threonine-protein kinase (Homo sapiens) (P40337 whole entry, looked up): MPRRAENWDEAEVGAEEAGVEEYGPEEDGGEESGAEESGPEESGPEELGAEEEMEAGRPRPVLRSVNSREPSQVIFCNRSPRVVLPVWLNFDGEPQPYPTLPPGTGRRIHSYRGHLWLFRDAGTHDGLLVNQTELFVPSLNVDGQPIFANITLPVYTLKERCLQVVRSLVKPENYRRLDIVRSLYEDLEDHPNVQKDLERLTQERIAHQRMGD

One test has as its target von Hippel-Lindau disease tumor suppressor/RAC-alpha serine/threonine-protein kinase (Homo sapiens) (UniProt P31749+P40337). Kind of test: Protac activity at VHL/AKT in human PC-3 cells assessed as reduction in total Akt level at 1 uM incubated for 24 hrs by Western blot analysis. Type of test: cell-based.
Settings: not given
The method in brief: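 Cells grown in DMEM with 10% FBS at 37 °C, 5% CO2, then exposed to compound at 1 μM for 24 h. Lysates made in 2X urea/SDS sample buffer, run on 4–12% Bis-Tris gels, transferred to PVDF, probed for total AKT overnight at 4 °C; HRP/chemiluminescence detection with β-actin as loading control.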
Consider `Cc1ncsc1-c1ccc(CNC(=O)[C@@H]2C[C@@H](O)CN2C(=O)[C@@H](NC(=O)CCCCCCCCCC(=O)NCCc2cccc(-c3ccc4nc(-c5cccnc5N)n(-c5ccc(C6(N)CCC6)cc5)c4n3)c2)C(C)(C)C)cc1`, for which the outcome was Active.
The same measure, in the same setting: the entry for `Cc1ncsc1-c1ccc(CNC(=O)[C@@H]2C[C@@H](O)CN2C(=O)[C@@H](NC(=O)COCCOCCOCCOCCOCC(=O)NCCc2cccc(-c3ccc4nc(-c5cccnc5N)n(-c5ccc(C6(N)CCC6)cc5)c4n3)c2)C(C)(C)C)cc1` is “Active”.
Take `Cc1ncsc1-c1ccc(CNC(=O)[C@@H]2C[C@@H](O)CN2C(=O)[C@@H](NC(=O)CCCCCCCCNC(=O)CCc2cccc(-c3ccc4nc(-c5cccnc5N)n(-c5ccc(C6(N)CCC6)cc5)c4n3)c2)C(C)(C)C)cc1`: the outcome was Active.
The same measure, in the same setting: the entry for `Cc1ncsc1-c1ccc(CNC(=O)[C@@H]2C[C@@H](O)CN2C(=O)[C@@H](NC(=O)COCCOCCNC(=O)CCc2cccc(-c3ccc4nc(-c5cccnc5N)n(-c5ccc(C6(N)CCC6)cc5)c4n3)c2)C(C)(C)C)cc1` is “Active”; for `Cc1ncsc1-c1ccc(CNC(=O)[C@@H]2C[C@@H](O)CN2C(=O)[C@@H](NC(=O)CCOCCC(=O)NCCc2cccc(-c3ccc4nc(-c5cccnc5N)n(-c5ccc(C6(N)CCC6)cc5)c4n3)c2)C(C)(C)C)cc1` it is “Active”; for `Cc1ncsc1-c1ccc(CNC(=O)[C@@H]2C[C@@H](O)CN2C(=O)[C@@H](NC(=O)CCCCCCCCCCNC(=O)CCc2cccc(-c3ccc4nc(-c5cccnc5N)n(-c5ccc(C6(N)CCC6)cc5)c4n3)c2)C(C)(C)C)cc1` it is “Active”.
On the same count and under the same terms, the entry for `Cc1ncsc1-c1ccc(CNC(=O)[C@@H]2C[C@@H](O)CN2C(=O)[C@@H](NC(=O)CCOCCNC(=O)CCc2cccc(-c3ccc4nc(-c5cccnc5N)n(-c5ccc(C6(N)CCC6)cc5)c4n3)c2)C(C)(C)C)cc1` is “Active”; for `Cc1ncsc1-c1ccc(CNC(=O)[C@@H]2C[C@@H](O)CN2C(=O)[C@@H](NC(=O)CCCCCCCCCNC(=O)CCc2cccc(-c3ccc4nc(-c5cccnc5N)n(-c5ccc(C6(N)CCC6)cc5)c4n3)c2)C(C)(C)C)cc1` it is “Active”; for `Cc1ncsc1-c1ccc(CNC(=O)[C@@H]2C[C@@H](O)CN2C(=O)[C@@H](NC(=O)CCOCCOCCNC(=O)CCc2cccc(-c3ccc4nc(-c5cccnc5N)n(-c5ccc(C6(N)CCC6)cc5)c4n3)c2)C(C)(C)C)cc1` it is “Active”.
Still for that read-out and setting: the entry for `Cc1ncsc1-c1ccc(CNC(=O)[C@@H]2C[C@@H](O)CN2C(=O)[C@@H](NC(=O)COCC(=O)NCCc2cccc(-c3ccc4nc(-c5cccnc5N)n(-c5ccc(C6(N)CCC6)cc5)c4n3)c2)C(C)(C)C)cc1` is “Active”; for `Cc1ncsc1-c1ccc(CNC(=O)[C@@H]2C[C@@H](O)CN2C(=O)[C@@H](NC(=O)CCCCCCCC(=O)NCCc2cccc(-c3ccc4nc(-c5cccnc5N)n(-c5ccc(C6(N)CCC6)cc5)c4n3)c2)C(C)(C)C)cc1` it is “Active”.
Consider `Cc1ncsc1-c1ccc(CNC(=O)[C@@H]2C[C@@H](O)CN2C(=O)[C@@H](NC(=O)CCCCCCCNC(=O)CCc2cccc(-c3ccc4nc(-c5cccnc5N)n(-c5ccc(C6(N)CCC6)cc5)c4n3)c2)C(C)(C)C)cc1`, for which the outcome was Active.
As for `Cc1ncsc1-c1ccc(CNC(=O)[C@@H]2C[C@@H](O)CN2C(=O)[C@@H](NC(=O)COCCOCCOCCNC(=O)CCc2cccc(-c3ccc4nc(-c5cccnc5N)n(-c5ccc(C6(N)CCC6)cc5)c4n3)c2)C(C)(C)C)cc1`, the outcome was Active.
For the compound `Cc1ncsc1-c1ccc(CNC(=O)[C@@H]2C[C@@H](O)CN2C(=O)[C@@H](NC(=O)COCCNC(=O)CCc2cccc(-c3ccc4nc(-c5cccnc5N)n(-c5ccc(C6(N)CCC6)cc5)c4n3)c2)C(C)(C)C)cc1`, the outcome was Active.
The same measure, in the same setting: the entry for `Cc1ncsc1-c1ccc(CNC(=O)[C@@H]2C[C@@H](O)CN2C(=O)[C@@H](NC(=O)CCOCCOCCOCCOCCOCCC(=O)NCCc2cccc(-c3ccc4nc(-c5cccnc5N)n(-c5ccc(C6(N)CCC6)cc5)c4n3)c2)C(C)(C)C)cc1` is “Active”.

The subject of the next test is PC-3. Kind of test: Inhibition of colony formation in human PC-3 cells at 0.1 to 10 uM incubated for 2 weeks with media replacement for every 2 days by crystal violet staining based analysis. Type of test: functional, cell-based. Conditions: dose 0.1-10 µM. In short, it runs like this:
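PC3 cells kept 14 days with compound; compound-containing medium replenished every two days. Viable cells stained with 0.5% crystal violet.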
Take `Cc1ncsc1-c1ccc(CNC(=O)[C@@H]2C[C@@H](O)CN2C(=O)[C@@H](NC(=O)CCCCCCCCCC(=O)NCCc2cccc(-c3ccc4nc(-c5cccnc5N)n(-c5ccc(C6(N)CCC6)cc5)c4n3)c2)C(C)(C)C)cc1`: the inhibition entry is “Active”.
The same measure, in the same setting: the entry for `Cc1ncsc1-c1ccc(CNC(=O)[C@@H]2C[C@@H](O)CN2C(=O)[C@@H](NC(=O)CCCCCCCCCCNC(=O)CCc2cccc(-c3ccc4nc(-c5cccnc5N)n(-c5ccc(C6(N)CCC6)cc5)c4n3)c2)C(C)(C)C)cc1` is “Active”.

(Values after ChEMBL document CHEMBL5214961, “Novel Allosteric Inhibitor-Derived AKT Proteolysis Targeting Chimeras (PROTACs) Enable Potent and Selective AKT Degradation in KRAS/BRAF Mutant Cells” (J Med Chem, 2022).)
